Experimental data as given in ChEMBL document CHEMBL5674880 (PLoS One, 2018).

Assays:
Assay type in all cases: functional, cell-based
DMS-114 = test: Antiproliferative activity against human DMS-114 cells after 10 days; conditions: DMS-114, 240 h
Outline: (§1)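 10-day 2D proliferation screen of a broad cancer cell panel (about 240 lines, Eurofins Oncopanel). All lines were mycoplasma negative and STR verified. Compounds were dosed up to a top concentration of 10 μM or 25 μM, depending on the inhibitor. Anti-proliferative IC50 values are the average of three biological replicates.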

CAKI-2 = test: Antiproliferative activity against human CAKI-2 cells after 10 days; conditions: CAKI-2, 240 h
Outline: (§2)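 Tested as part of a 240-line cancer cell panel (Eurofins Oncopanel); all lines were mycoplasma-negative and STR-verified. Cells were exposed to a compound concentration series in 2D culture for 10 days. The highest concentration was 10 μM or 25 μM, depending on the inhibitor. Antiproliferative IC50 was derived from the mean of three biological replicates.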

647-V = test: Antiproliferative activity against human 647-V cells after 10 days; conditions: 240 h
Outline: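 Tested in the Eurofins Oncopanel of about 240 cancer cell lines, all mycoplasma-negative and STR-verified. Cells were exposed to compound for 10 days in 2D culture, and a proliferative IC50 was derived from the concentration series. The highest concentration tested was 10 μM in the SMYD2 inhibitor screen and 25 μM in the SMYD3 inhibitor screen. Values are means of three biological replicates.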

SK-UT-1 = test: Antiproliferative activity against human SK-UT-1 cells after 10 days; conditions: SK-UT-1, 240 h
LS-1034 = test: Antiproliferative activity against human LS1034 cells after 10 days; conditions: LS-1034, 240 h
Outline: (§3)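 Broad cancer cell line panel (Eurofins Oncopanel, about 240 lines; mycoplasma negative, STR verified) grown in 2D culture and exposed to compound in a 10-day proliferation assay. The top concentration was 10 μM for the SMYD2 inhibitor series and 25 μM for the SMYD3 inhibitor. The proliferative IC50 is taken from concentration-response data, each value the mean of three biological replicates.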

EM-2 = test: Antiproliferative activity against human EM-2 cells after 10 days; conditions: EM-2, 240 h; outline: as §1
THP-1 = test: Antiproliferative activity against human THP-1 cells after 10 days; conditions: THP-1, 240 h
DOHH-2 = test: Antiproliferative activity against human DOHH-2 cells after 10 days; conditions: DOHH-2, 240 h; outline: as §1
KLE = test: Antiproliferative activity against human KLE cells after 10 days; conditions: 240 h; outline: as §3
SW1417 = test: Antiproliferative activity against human SW1417 cells after 10 days; conditions: SW1417, 240 h
NCI-H295R = test: Antiproliferative activity against human NCI-H295R cells after 10 days; conditions: 240 h; outline: as §3
[1] = Antiproliferative activity against human HLF cells after 10 days; conditions: 240 h; outline: as §1
COLO-320-HSR = test: Antiproliferative activity against human COLO 320HSR cells after 10 days; conditions: 240 h; outline: as §2
BPH-1 = test: Antiproliferative activity against human BPH-1 cells after 10 days; conditions: BPH-1, 240 h; outline: as §2
MEG-01 = test: Antiproliferative activity against human MEG-01 cells after 10 days; conditions: MEG-01, 240 h; outline: as §3
SK-MEL-1 = test: Antiproliferative activity against human SK-MEL-1 cells after 10 days; conditions: SK-MEL-1, 240 h
639-V = test: Antiproliferative activity against human 639-V cells after 10 days; conditions: 240 h; outline: as §2
Malme-3M = test: Antiproliferative activity against human Malme-3M cells after 10 days; conditions: 240 h; outline: as §3
COLO 205 = test: Antiproliferative activity against human COLO 205 cells after 10 days; conditions: COLO 205, 240 h; outline: as §2
ASPC1 = test: Antiproliferative activity against human ASPC1 cells after 10 days; conditions: ASPC1, 240 h; outline: as §2
[2] = Antiproliferative activity against human SKO-007 cells after 10 days; conditions: SKO-007, 240 h
MHH-PREB-1 = test: Antiproliferative activity against human MHH-PREB-1 cells after 10 days; conditions: MHH-PREB-1, 240 h; outline: as §3
[3] = test system: KATO III stomach cancer cell line; test: Antiproliferative activity against human KATO III cells after 10 days; conditions: 240 h; outline: as §3
[4] = Antiproliferative activity against human OE21 cells after 10 days; conditions: OE21, 240 h; outline: as §3
[5] = Antiproliferative activity against human CEM/C1 cells after 10 days; conditions: CEM/C1, 240 h; outline: as §2
SW480 = test: Antiproliferative activity against human SW480 cells after 10 days; conditions: SW480, 240 h
[6] = Antiproliferative activity against human HUH-6-clone5 cells after 10 days; conditions: HUH-6-clone5, 240 h; outline: as §1
[7] = Antiproliferative activity against human BM-1604 cells after 10 days; conditions: BM-1604, 240 h; outline: as §2
Capan-2 = test: Antiproliferative activity against human Capan2 cells after 10 days; conditions: Capan-2, 240 h; outline: as §1
ES-2 = test: Antiproliferative activity against human ES2 cells after 10 days; conditions: ES-2, 240 h; outline: as §1
FaDu = test: Antiproliferative activity against human FaDu cells after 10 days; conditions: 240 h; outline: as §1
HT-1080 = test: Antiproliferative activity against human HT-1080 cells after 10 days; conditions: HT-1080, 240 h; outline: as §1
CAL-27 = test: Antiproliferative activity against human CAL-27 cells after 10 days; conditions: CAL-27, 240 h; outline: as §2
RKO = test: Antiproliferative activity against human RKO cells after 10 days; conditions: 240 h; outline: as §3
NCI-H508 = test: Antiproliferative activity against human NCI-H508 cells after 10 days; conditions: NCI-H508, 240 h; outline: as §3
SW-403 = test: Antiproliferative activity against human SW403 cells after 10 days; conditions: SW-403, 240 h
BT-549 = test: Antiproliferative activity against human BT-549 cells after 10 days; conditions: BT-549, 240 h; outline: as §2
SW1783 = test: Antiproliferative activity against human SW1783 cells after 10 days; conditions: SW1783, 240 h
SNU1 = test: Antiproliferative activity against human SNU1 cells after 10 days; conditions: SNU1, 240 h
MC-IXC = test: Antiproliferative activity against human MC-IXC cells after 10 days; conditions: 240 h; outline: as §3
SCaBER = test: Antiproliferative activity against human SCaBER cells after 10 days; conditions: 240 h
SNU-5 = test: Antiproliferative activity against human SNU-5 cells after 10 days; conditions: SNU-5, 240 h
SW1088 = test: Antiproliferative activity against human SW1088 cells after 10 days; conditions: SW1088, 240 h
SW837 = test: Antiproliferative activity against human SW837 cells after 10 days; conditions: SW837, 240 h
CRO-AP2 = test: Antiproliferative activity against human CRO-AP2 cells after 10 days; conditions: CRO-AP2, 240 h; outline: as §1
DK-MG = test: Antiproliferative activity against human DK-MG cells after 10 days; conditions: 240 h; outline: as §1
SK-NEP-1 = test: Antiproliferative activity against human SK-NEP-1 cells after 10 days; conditions: SK-NEP-1, 240 h
SAOS-2 = test: Antiproliferative activity against human SAOS-2 cells after 10 days; conditions: SAOS-2, 240 h

Cc1cn(CCN2CCN(c3ccccc3-c3cc(C#N)cc(C(=O)NCCCN4CCCC4)c3)CC2)c2ccccc12
IC50 (DMS-114): 2.33 µM | IC50 (CAKI-2): 1.22 µM | IC50 (647-V): 1.48 µM | IC50 (SK-UT-1): 1.41 µM | IC50 (LS-1034): 2.9 µM | IC50 (EM-2): 2.22 µM | IC50 (THP-1): 2.86 µM | IC50 (DOHH-2): 0.263 µM | IC50 (KLE): 3.21 µM | IC50 (SW1417): 3.23 µM | IC50 (NCI-H295R): 4.84 µM | IC50 [1]: 2.44 µM | IC50 (COLO-320-HSR): 2.74 µM | IC50 (BPH-1): 3.49 µM | IC50 (MEG-01): 1.28 µM | IC50 (SK-MEL-1): 1.9 µM | IC50 (639-V): 1.14 µM | IC50 (Malme-3M): 2.4 µM | IC50 (COLO 205): 0.944 µM | IC50 (ASPC1): 3.01 µM | IC50 [2]: 0.855 µM | IC50 (MHH-PREB-1): 1.06 µM | IC50 [3]: 1.39 µM | IC50 [4]: 1.06 µM | IC50 [5]: 1.27 µM | IC50 (SW480): 2.15 µM | IC50 [6]: 1.34 µM | IC50 [7]: 4.82 µM | IC50 (Capan-2): 1.57 µM | IC50 (ES-2): 1.32 µM | IC50 (FaDu): 2.36 µM | IC50 (HT-1080): 1.98 µM | IC50 (CAL-27): 2.52 µM | IC50 (RKO): 1.04 µM | IC50 (NCI-H508): 3.09 µM | IC50 (SW-403): 3.12 µM | IC50 (BT-549): 3.29 µM | IC50 (SW1783): 2.96 µM | IC50 (SNU1): 1.19 µM | IC50 (MC-IXC): 1.92 µM | IC50 (SCaBER): 1.5 µM | IC50 (SNU-5): 3.32 µM | IC50 (SW1088): 1.18 µM | IC50 (SW837): 3.69 µM | IC50 (CRO-AP2): 2.26 µM | IC50 (DK-MG): 6.42 µM | IC50 (SK-NEP-1): 3.18 µM | IC50 (SAOS-2): 3.03 µM

O=C(NC1CN(Cc2cnn(Cc3ccccc3)c2)C1)c1cn(C2CC2)nn1
IC50 (DMS-114): > 10 µM | IC50 (CAKI-2): > 10 µM | IC50 (647-V): > 10 µM | IC50 (SK-UT-1): > 10 µM | IC50 (LS-1034): > 10 µM | IC50 (EM-2): > 10 µM | IC50 (THP-1): > 10 µM | IC50 (DOHH-2): > 10 µM | IC50 (KLE): > 10 µM | IC50 (SW1417): > 10 µM | IC50 (NCI-H295R): > 10 µM | IC50 [1]: > 10 µM | IC50 (COLO-320-HSR): > 10 µM | IC50 (BPH-1): > 10 µM | IC50 (MEG-01): > 10 µM | IC50 (SK-MEL-1): > 10 µM | IC50 (639-V): > 10 µM | IC50 (Malme-3M): > 10 µM | IC50 (COLO 205): > 10 µM | IC50 (ASPC1): > 10 µM | IC50 [2]: 0.168 µM | IC50 (MHH-PREB-1): > 10 µM | IC50 [3]: > 10 µM | IC50 [4]: 3.4 µM | IC50 [5]: > 10 µM | IC50 (SW480): > 10 µM | IC50 [6]: > 10 µM | IC50 [7]: > 10 µM | IC50 (Capan-2): > 10 µM | IC50 (ES-2): > 10 µM | IC50 (FaDu): > 10 µM | IC50 (HT-1080): > 10 µM | IC50 (CAL-27): > 10 µM | IC50 (RKO): > 10 µM | IC50 (NCI-H508): > 10 µM | IC50 (SW-403): > 10 µM | IC50 (BT-549): > 10 µM | IC50 (SW1783): > 10 µM | IC50 (SNU1): > 10 µM | IC50 (MC-IXC): > 10 µM | IC50 (SCaBER): > 10 µM | IC50 (SNU-5): > 10 µM | IC50 (SW1088): > 10 µM | IC50 (SW837): > 10 µM | IC50 (CRO-AP2): 0.075 µM | IC50 (DK-MG): > 10 µM | IC50 (SK-NEP-1): > 10 µM | IC50 (SAOS-2): > 10 µM
